Bioassay records: PubChem BioAssay, Broad Institute
PGC1a acetyl inh – lowers PGC1a acetylation signal in U2OS cells. AlphaScreen anti-acetyl-lysine; with virally co-expressed GCN5 acetyltransferase. inhibition, % at 15.6 µM. hit rate 0.17% among 350,000. AID 651687;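 active = every replicate shows inhibition of at least 40%; inconclusive = mean inhibition at least 40% but some replicate below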;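 note: 0% = neutral control wells and 100% = positive control wells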
Cneo AK release – causes C. neoformans cell lysis; adenylate kinase release luminescence, 4 h; normalised: neutral wells 0, clomiphene wells 100; lysis activity, % at 15 µM; hit rate 0.2% among 360,000; AID 651654;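 active = mean lysis activity across replicates of at least 80%, whatever share of replicates individually reach that level; inactive = mean lysis activity below 80%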
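Material – log-phase Cryptococcus neoformans yeast cells · Input – 5 × 10^6 yeast cells/mL · Medium – fresh YPD growth medium · Doses – single compound concentration per well · Timing – static 4 h at 37 °C with compound, 1 h detection · Detection – adenylate kinase release luminescence · Read-out – signal increase indicating cell lysis · Control set – Clomiphene as positive lysis control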
Wnt bcat act – Wnt/beta-catenin pathway activation | Wnt/beta-catenin reporter cell assay, activator, plate reader | activation, % at 9.35 µM | hit rate 1.2% among 300,000; in the data active = activation above about 30%, passing the limit was not always enough; inconclusive = no clear call, values can overlap the other calls;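 note: 0% = neutral control wells and 100% = positive control wells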
MITF TRPM1 HTS – MITF TRPM1 promoter activation in melanoma cells. SK-MEL-5 TRPM1-promoter luciferase, 24 h; % of positive control, neutral wells = 0. activation, % at 12.5 µM. hit rate 0.75% among 300,000;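 active = mean activation of at least 80% with every replicate also reaching 80%; inconclusive = mean reaches 80% but some replicate falls short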;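 note: 0% = neutral control wells and 100% = parthenolide positive control wells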
Active calls of the source: *; ? = inconclusive; · = no result given; ! = not confirmed by another sample. Hits are enriched below; roughly 1.5% of the tested compounds scored in any of these assays.

SMILES	PGC1a acetyl inh	Cneo AK release	Wnt bcat act	MITF TRPM1 HTS
CC(C)(C)c1ccc2c(c1)C(=O)c1ccccc1C2=O	-1.6	-10.1	?	-6.1
C/C(=N\Nc1ccc([N+](=O)[O-])cc1)c1ccc(O)cc1	-14.0	·	10.9	65.3
Cc1ccccc1CS(=O)(=O)c1nnc([C@H](Cc2ccccc2)NC(=O)OC(C)(C)C)o1	54.9*	-1.3	-8.7	-81.6
CC(=O)Nc1ccc(NC(=O)c2ccc(-c3ccccc3Cl)o2)cc1	·	·	4.0	56.9
O=C(O)CC(c1ccccc1)c1ccccc1	-10.7	-1.8	·	5.1
C[C@H]1CN([C@@H](C)CO)C(=O)c2cc(NC(=O)CCC(F)(F)F)ccc2O[C@@H]1CN(C)Cc1ccccc1	10.0	0.6	·	·
CCC(=O)N(C)C[C@@H]1Oc2ncc(-c3ccccc3OC)cc2C(=O)N([C@H](C)CO)C[C@H]1C	-1.0	-3.1	·	·
c1ccc(OCc2nc3ccccc3s2)cc1	·	-4.5	·	·
NS(=O)(=O)c1ccc2nc(NC(=O)Nc3ccccc3F)sc2c1	·	-3.8	42.9*	68.4
C/C(=N\O)c1ccc(N2C(=O)C3CC=C(Cl)CC3C2=O)cc1 (configuration not stated)	·	-3.1	58.8*	?
COc1ccc2c3c(n(C)c2c1)[C@H](CO)NCC31CN(C(=O)Nc2ccc3c(c2)OCO3)C1	-5.8	·	·	·
c1cncc(CNc2ncnc3ccc(-c4ccoc4)cc23)c1	55.1*	0.2	-14.1	0.5
COc1ccccc1NC(=O)N[C@@H]1CC[C@@H](CCn2cc(-c3ccccc3OC)nn2)O[C@@H]1CO	-8.2	-0.1	·	·
O=C(Nc1cccc(Cl)c1Cl)c1csc([C@@H]2O[C@H](CO)[C@@H](O)[C@H]2O)n1	9.2	3.2	19.0	·
Cc1ccc(C(c2cc(Cl)c3cccnc3c2O)N2CCN(C)CC2)cc1 (configuration not stated)	5.6	3.0	·	-9.7
Cc1ccc(S(=O)(=O)N2CCCCC2)cc1C(=O)N1CCCC1	·	1.8	0.8	3.1
C[C@H](CO)N1C[C@H](C)[C@@H](CN(C)Cc2ccc(Oc3ccccc3)cc2)Oc2ccc(NC(=O)Nc3ccc4c(c3)OCO4)cc2C1=O	-13.5	100.8*	·	·
COc1cc(/C=N/Nc2ccccn2)ccc1OCC(C)C	1.1	1.1	7.4	89.7*
O=C(Cc1c(F)cccc1Cl)Nc1nc2ccccc2s1	-17.4	·	-1.6	60.7
C[C@@H]1CN([C@H](C)CO)C(=O)Cc2cc(NS(=O)(=O)c3cn(C)cn3)ccc2O[C@H]1CN(C)Cc1ccncc1	2.0	-2.5	·	·
C[C@H]1CN([C@@H](C)CO)C(=O)Cc2cc(NS(C)(=O)=O)ccc2O[C@@H]1CN(C)Cc1ccc(Cl)c(Cl)c1	-2.6	111.9*!	-4.0	-0.3
O=[N+]([O-])c1ccccc1N/N=C/c1ccc2c(c1)OCO2	18.3	-3.0	53.0*	21.6
O=C(NC1CCCCC1)c1ccc2ccccc2c1	-0.2	0.8	49.3*	·
CSc1nccc(N/N=C/c2ccccc2)n1	6.5	0.0	37.1*	97.0*
O=C(CN1CCOCC1)N1CC[C@@H]2[C@@H](CO)Nc3ccc(-c4ccccc4)cc3[C@@H]21	-4.9	-0.6	·	·
SMILES	PGC1a acetyl inh	Cneo AK release	Wnt bcat act	MITF TRPM1 HTS
COc1ccc2c(n1)Sc1nc3ccccc3nc1N2	29.7	-0.8	40.3*	-8.0
COc1ccc(C(=O)Cn2nnc(-c3cccs3)n2)cc1	·	-1.3	51.0*	·
COc1ccccc1NC(=O)C(=O)NCCC1CCCCN1S(=O)(=O)c1ccccc1 (configuration not stated)	·	0.7	-0.4	-10.6
CO[C@H]1CN(C)C(=O)c2ccc(NC(=O)c3nc4ccccc4s3)cc2OC[C@H](C)NC[C@@H]1C	-7.6	2.4	·	·
Cc1ccc(-c2cnc3c(c2)C(=O)N([C@@H](C)CO)C[C@H](C)[C@H](CN(C)C(=O)c2ccc(F)cc2)O3)cc1	-0.3	7.8	·	·
c1ccc(-c2nc(-c3ccco3)cs2)nc1	5.1	0.6	2.7	91.3*
Brc1ccc(-c2nnc(Cc3ccccc3)o2)cc1	0.5	-2.6	24.5	·
C[C@@H]1CN([C@@H](C)CO)C(=O)c2cc(NC(=O)Cc3ccccc3)ccc2O[C@@H]1CN(C)S(=O)(=O)c1cn(C)cn1	-4.0	-0.9	·	·
Cc1sc(NC(=O)c2ccc(Cl)s2)c(C(N)=O)c1C	-3.1	-0.4	42.2*	31.1
O=C1N/C(=N/O)S/C1=C/c1cccc([N+](=O)[O-])c1	-0.1	-1.5	52.1*	5.7
CCOC(=O)c1c(Nc2ccc(OC)cc2)n[nH]c1C	·	·	34.3*	·
C[C@@H](NC(=O)C[C@@H]1CC[C@@H]2[C@H](COC[C@H](O)CN2Cc2cc(F)ccc2F)O1)c1ccccc1	3.7	112.3*	·	·
COc1cccc(C(=O)NCC2CCCN2S(=O)(=O)c2ccccc2)c1 (configuration not stated)	·	-0.7	-0.7	2.6
O=C(/C=C/c1cc2ccccc2o1)c1ccccc1O	2.8	-2.1	38.7*	?
C[C@H]1CN([C@@H](C)CO)C(=O)c2cc(-c3cncnc3)cnc2O[C@@H]1CN(C)C(=O)CN1CCOCC1	-1.4	7.6	·	·
COc1ccc(NC(=O)Nc2cc(C)ccc2F)cc1	0.3	-1.8	28.7	100.7*
CC(=Nc1ccc(O)cc1)c1sc2ccccc2c1O	-0.9	-7.7	·	75.4
Cc1ccc(CNC(=O)CCn2cc(-c3ccc(C)cc3)nc2-c2ccncc2)cc1	-0.4	-0.3	-1.2	4.5
CCOC(=O)c1sc(-c2ccccc2)cc1N	-13.4	-0.6	53.8*	·
CCOC(=O)C1CCCN(C(=O)CSc2nc(C)cc(C)n2)C1 (configuration not stated)	4.8	-1.1	0.5	-17.8
CN(C)C(=O)C[C@H]1CC[C@H]2[C@@H](COc3ccc(NC(=O)NCc4ccccc4)cc3C(=O)N2C)O1	-1.5	57.6	·	·
Cn1cnc2c1c(=O)n(Cc1ccccc1)c(=O)n2C	11.4	2.2	32.0*	·
CO[C@H]1CN(C)C(=O)c2ccc(NC(=O)CC(F)(F)F)cc2OC[C@H](C)N(C(=O)C2CCOCC2)C[C@@H]1C	12.8	·	·	·
Cn1nnc(NC(=O)C(c2ccccc2)c2ccccc2)n1	13.8	2.1	39.6*	-9.9
CCC(=O)N1CC2(C1)CN(Cc1cccc(OC)c1)[C@H](CO)c1[nH]c3cc(OC)ccc3c12	4.9	·	·	·
c1ccc(C2Nc3ccccc3-c3nc4ccccc4n32)cc1 (configuration not stated)	-21.6	-1.1	37.3*	·
Cc1snc2sc(C(=O)c3ccc(Br)cc3)c(N)c12	-1.3	·	·	88.4*
O=c1ccccn1CCOc1ccc(Cl)cc1	·	·	2.1	12.7
CC(C)NC(=O)NCC[C@H]1CC[C@H](NC(=O)CN(C)C)[C@H](CO)O1	11.2	101.5*	·	·
